Experimental data as given in ChEMBL document CHEMBL1795212, “Synthesis and in vitro antimalarial activity of tetraoxane-amine/amide conjugates” (Eur J Med Chem, 2011).

Legend:
Plasmodium falciparum [1] = experiment: Antimalarial activity against Plasmodium falciparum W2 assessed as plasmodial LDH activity after 72 hrs; assay type: functional, organism-based; conditions: Plasmodium falciparum, W2, 72 h; read-out: IC50
How it was run: (§1)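 P. falciparum D6 (chloroquine-sensitive) and W2 (chloroquine-resistant) clones screened in vitro alongside Vero cytotoxicity, up to a highest concentration of 12.5; IC50 determined.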

[2] = Selectivity index, IC50 for african green monkey Vero cells to IC50 for Plasmodium falciparum W2; assay type: functional
How it was run: (§2)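 Selectivity index is the cytotoxicity IC50 in Vero cells divided by the antimalarial IC50 against the stated P. falciparum clone (D6 or W2).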

Plasmodium falciparum [3] = experiment: Antimalarial activity against Plasmodium falciparum D6 assessed as plasmodial LDH activity after 72 hrs; assay type: functional, organism-based; conditions: Plasmodium falciparum, D6, 72 h; read-out: IC50; how it was run: as §1
Vero [4] = experiment: Cytotoxicity against african green monkey Vero cells up to 25 uM; assay type: cell-based; conditions: chlorocebus sabaeus
How it was run: (§3)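 Cytotoxicity panel: four cancer lines (SK-MEL, KB, BT-549, SK-OV-3) and two non-cancer lines (Vero, LLC-PK11), tested up to a concentration of 25.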

Vero [5] = experiment: Cytotoxicity against african green monkey Vero cells at 12.5 uM; assay type: cell-based; conditions: chlorocebus sabaeus
How it was run: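 Mammalian kidney Vero cells screened in vitro for cytotoxicity, in parallel with the antimalarial screen, up to a highest concentration of 12.5.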

BT-549 = experiment: Cytotoxicity against human BT549 cells up to 25 uM; assay type: cell-based; how it was run: as §3
[6] = Cytotoxicity against pig LLC-PK11 cells up to 25 uM; assay type: cell-based, Sus scrofa; how it was run: as §3
KB = experiment: Cytotoxicity against human KB cells up to 25 uM; assay type: cell-based; how it was run: as §3
SK-OV-3 = experiment: Cytotoxicity against human SKOV3 cells up to 25 uM; assay type: cell-based; how it was run: as §3
[7] = Selectivity index, IC50 for african green monkey Vero cells to IC50 for Plasmodium falciparum D6; assay type: functional; how it was run: as §2
SK-MEL = experiment: Cytotoxicity against human SK-MEL cells up to 25 uM; assay type: cell-based; how it was run: as §3

Cc1ccc(C2OOC(c3ccc(CNc4cccnc4)cc3)OO2)cc1 (configuration not stated)
IC50 (Plasmodium falciparum [1]): 570 nM | Ratio IC50 [2]: >22.7 | IC50 (Plasmodium falciparum [3]): 380 nM | Activity (Vero [4]): Non-toxic | Activity (Vero [5]): Non-toxic | Activity (BT-549): Non-toxic | Activity [6]: Non-toxic | Activity (KB): Non-toxic | Activity (SK-OV-3): Non-toxic | Ratio IC50 [7]: >34 | Activity (SK-MEL): Non-toxic

Cc1ccc(C2OOC(c3ccc(/C=N\c4cccnc4)cc3)OO2)cc1 (configuration not stated)
IC50 (Plasmodium falciparum [1]): 800 nM | Ratio IC50 [2]: >16.4 | IC50 (Plasmodium falciparum [3]): 750 nM | Activity (Vero [4]): Non-toxic | Activity (Vero [5]): Non-toxic | Activity (BT-549): Non-toxic | Activity [6]: Non-toxic | Activity (KB): Non-toxic | Activity (SK-OV-3): Non-toxic | Ratio IC50 [7]: >17.6 | Activity (SK-MEL): Non-toxic

Cc1ccc(C2OOC(c3ccc(C(=O)NCCNc4ccnc5cc(Cl)ccc45)cc3)OO2)cc1 (configuration not stated)
IC50 (Plasmodium falciparum [1]): 1500 nM | Ratio IC50 [2]: >6.3 | IC50 (Plasmodium falciparum [3]): 1100 nM | Activity (Vero [5]): Non-toxic | Ratio IC50 [7]: >8.5

CCc1ccc(C2OOC(c3ccc(C(=O)NCCO)cc3)OO2)cc1 (configuration not stated)
IC50 (Plasmodium falciparum [1]): 7510 nM | Ratio IC50 [2]: >1.8 | IC50 (Plasmodium falciparum [3]): 6670 nM | Activity (Vero [5]): Non-toxic | Ratio IC50 [7]: >2

Cc1ccc(C2OOC(c3ccc(C(=O)NCCc4ccccc4)cc3)OO2)cc1 (configuration not stated)
IC50 (Plasmodium falciparum [1]): 2090 nM | Ratio IC50 [2]: >5.6 | IC50 (Plasmodium falciparum [3]): 2710 nM | Activity (Vero [5]): Non-toxic | Ratio IC50 [7]: >4.3

Cc1ccc(C2OOC(c3ccc(C(=O)NCCCNc4ccnc5cc(Cl)ccc45)cc3)OO2)cc1 (configuration not stated)
IC50 (Plasmodium falciparum [1]): 2110 nM | Ratio IC50 [2]: >4.3 | IC50 (Plasmodium falciparum [3]): 1190 nM | Activity (Vero [5]): Non-toxic | Ratio IC50 [7]: >7.7

CCCCNC(=O)c1ccc(C2OOC(c3ccc(CC)cc3)OO2)cc1 (configuration not stated)
IC50 (Plasmodium falciparum [1]): 6990 nM | Ratio IC50 [2]: >1.8 | IC50 (Plasmodium falciparum [3]): 6730 nM | Activity (Vero [5]): Non-toxic | Ratio IC50 [7]: >1.9

CCc1ccc(C2OOC(c3ccc(COS(C)(=O)=O)cc3)OO2)cc1 (configuration not stated)
IC50 (Plasmodium falciparum [1]): 3940 nM | Ratio IC50 [2]: >3.2 | IC50 (Plasmodium falciparum [3]): 4990 nM | Activity (Vero [5]): Non-toxic | Ratio IC50 [7]: >2.5

CCc1ccc(C2OOC(c3ccc(CO)cc3)OO2)cc1 (configuration not stated)
IC50 (Plasmodium falciparum [1]): 1090 nM | Ratio IC50 [2]: 14.4 | IC50 (Plasmodium falciparum [3]): 1580 nM | Activity (Vero [5]): Non-toxic | Ratio IC50 [7]: 9.9

Cc1ccc(C2OOC(c3ccc(CNc4ccc(F)cc4)cc3)OO2)cc1 (configuration not stated)
IC50 (Plasmodium falciparum [1]): 2350 nM | Ratio IC50 [2]: >5.3 | IC50 (Plasmodium falciparum [3]): 2090 nM | Activity (Vero [5]): Non-toxic | Ratio IC50 [7]: >6

Cc1ccc(C2OOC(c3ccc(CNc4ccc(Br)cc4)cc3)OO2)cc1 (configuration not stated)
IC50 (Plasmodium falciparum [1]): 4970 nM | Ratio IC50 [2]: >2.2 | IC50 (Plasmodium falciparum [3]): 7690 nM | Activity (Vero [5]): Non-toxic | Ratio IC50 [7]: >1.4

OCc1ccc(C2OOC(c3ccccc3)OO2)cc1 (configuration not stated)
IC50 (Plasmodium falciparum [1]): 1820 nM | Ratio IC50 [2]: >9.5 | IC50 (Plasmodium falciparum [3]): 3090 nM | Activity (Vero [5]): Non-toxic | Ratio IC50 [7]: >5.6

Cc1ccc(C2OOC(c3ccc(C(=O)NC4CCCCC4)cc3)OO2)cc1 (configuration not stated)
IC50 (Plasmodium falciparum [1]): 2860 nM | Ratio IC50 [2]: >4.3 | IC50 (Plasmodium falciparum [3]): 4430 nM | Activity (Vero [5]): Non-toxic | Ratio IC50 [7]: >2.8

Cc1ccc(C2OOC(c3ccc(/C=N/Cc4ccccc4)cc3)OO2)cc1 (configuration not stated)
IC50 (Plasmodium falciparum [1]): 6400 nM | Ratio IC50 [2]: >2 | IC50 (Plasmodium falciparum [3]): 4800 nM | Activity (Vero [5]): Non-toxic | Ratio IC50 [7]: >2.6

CCc1ccc(C2OOC(c3ccc(C(=O)NCCCO)cc3)OO2)cc1 (configuration not stated)
IC50 (Plasmodium falciparum [1]): 4820 nM | Ratio IC50 [2]: >2.6 | IC50 (Plasmodium falciparum [3]): 4820 nM | Activity (Vero [5]): Non-toxic | Ratio IC50 [7]: >2.6

Cc1ccc(C2OOC(c3ccc(CNc4cccc(C)c4)cc3)OO2)cc1 (configuration not stated)
IC50 (Plasmodium falciparum [1]): 2380 nM | Ratio IC50 [2]: >5.3 | IC50 (Plasmodium falciparum [3]): 2640 nM | Activity (Vero [5]): Non-toxic | Ratio IC50 [7]: >4.8

Cc1cccc(C2OOC(c3ccc(CO)cc3)OO2)c1 (configuration not stated)
IC50 (Plasmodium falciparum [1]): 1380 nM | Ratio IC50 [2]: >11.9 | IC50 (Plasmodium falciparum [3]): 1280 nM | Activity (Vero [5]): Non-toxic | Ratio IC50 [7]: >12.9

Cc1ccc(C2OOC(c3ccc(CNCCc4ccccc4)cc3)OO2)cc1 (configuration not stated)
IC50 (Plasmodium falciparum [1]): 6390 nM | Ratio IC50 [2]: >1.9 | IC50 (Plasmodium falciparum [3]): 7670 nM | Activity (Vero [5]): Non-toxic | Ratio IC50 [7]: >1.6

Cc1ccc(C2OOC(c3ccc(C(=O)NCCCCCCCN)cc3)OO2)cc1 (configuration not stated)
IC50 (Plasmodium falciparum [1]): 4660 nM | Ratio IC50 [2]: >2.4 | IC50 (Plasmodium falciparum [3]): 5130 nM | Activity (Vero [5]): Non-toxic | Ratio IC50 [7]: >2.2

Cc1ccc(C2OOC(c3ccc(CNc4ccccc4F)cc3)OO2)cc1 (configuration not stated)
IC50 (Plasmodium falciparum [1]): 1830 nM | Ratio IC50 [2]: >6.8 | IC50 (Plasmodium falciparum [3]): 1880 nM | Activity (Vero [5]): Non-toxic | Ratio IC50 [7]: >6.6

CCc1ccc(NCc2ccc(C3OOC(c4ccc(C)cc4)OO3)cc2)cc1 (configuration not stated)
IC50 (Plasmodium falciparum [1]): 2350 nM | Ratio IC50 [2]: >5.2 | IC50 (Plasmodium falciparum [3]): 3320 nM | Activity (Vero [5]): Non-toxic | Ratio IC50 [7]: >3.7

Cc1ccc(C2OOC(c3ccc(CNCc4ccccc4)cc3)OO2)cc1 (configuration not stated)
IC50 (Plasmodium falciparum [1]): 3440 nM | Ratio IC50 [2]: >3.7 | IC50 (Plasmodium falciparum [3]): 3440 nM | Activity (Vero [5]): Non-toxic | Ratio IC50 [7]: >3.7

Cc1ccc(C2OOC(c3ccc(COS(C)(=O)=O)cc3)OO2)cc1 (configuration not stated)
IC50 (Plasmodium falciparum [1]): 8180 nM | Ratio IC50 [2]: >1.6 | IC50 (Plasmodium falciparum [3]): 7640 nM | Activity (Vero [5]): Non-toxic | Ratio IC50 [7]: >1.7
